Laboratory results as given in ChEMBL document CHEMBL1147256, “Antibacterial xanthones from the leaves of Garcinia nigrolineata” (2003).
≈ marks a conversion by molar mass, not a printed value. Calls of active or inactive are those of the source. The rule behind the calls is not given here.

Assays:
Staphylococcus aureus [1] = test: Antibacterial activity against methicillin-resistant Staphylococcus aureus at 32 ug/mL after 18 hrs by agar microdilution method; type: functional, organism-based
Staphylococcus aureus [2] = test: Antibacterial activity against methicillin-resistant Staphylococcus aureus after 18 hrs by agar microdilution method; type: functional
Procedure, shortened: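 MRSA clinical isolate from Songklanakarin Hospital. Compounds were dissolved in DMSO, serially 2-fold diluted and mixed 1:100 into melted Mueller-Hinton agar, giving final concentrations of 128 to 0.03 μg/mL. Inoculum was spotted onto the agar and incubated at 35 °C for 18 h. MIC was the lowest concentration with no visible growth. Vancomycin was the positive control; DMSO-agar was the growth control.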

Staphylococcus aureus [3] = test: Antibacterial activity against methicillin-resistant Staphylococcus aureus at 16 ug/mL after 18 hrs by agar microdilution method; type: functional, organism-based

Row | Compound | Activity (Staphylococcus aureus [2]) | other results
1 | CC(C)=CCc1c2c(c3oc4c(O)cccc4c(=O)c3c1O)C=CC(C)(C)O2 |  | Activity (Staphylococcus aureus [1]): Active
2 | CC(C)=CCc1ccc(O)c2oc3cc4c(c(O)c3c(=O)c12)CCC(C)(C)O4 | inactive | 
3 | CC(C)=CCc1c(O)c(CC=C(C)C)c2oc3c(O)cccc3c(=O)c2c1O |  | Activity (Staphylococcus aureus [3]): Active
4 | CC(C)(O)CCc1c2c(c(O)c3c(=O)c4cccc(O)c4oc13)CCC(C)(C)O2 | inactive | 
5 | CC(C)(O)CCc1ccc(O)c2oc3cc4c(c(O)c3c(=O)c12)CCC(C)(C)O4 | inactive | 
6 | CC(C)=CCc1c(O)cc2oc3c(O)ccc(CCC(C)(C)O)c3c(=O)c2c1O [NIGROLINEAXANTHONE N] |  | MIC (Staphylococcus aureus [2]): 4 µg/mL (≈ 10 µM)
7 | CC(C)=CCC/C(C)=C/CCC1(C)C=Cc2c(cc(O)c3c(=O)c4cccc(O)c4oc23)O1 (configuration not stated) | inactive | 
8 | CC(C)(O)CCc1ccc(O)c2oc3cc4c(c(O)c3c(=O)c12)C=CC(C)(C)O4 | inactive | 
9 | COC(C)(C)CCc1ccc(O)c2oc3cc(O)c(CC=C(C)C)c(O)c3c(=O)c12 | inactive | 
10 | CC(C)=CCc1c2c(c3oc4c(O)cccc4c(=O)c3c1O)CCC(C)(C)O2 | inactive | 
11 | CCOC(C)(C)CCc1c(O)cc2oc3c(O)ccc(CCC(C)(C)O)c3c(=O)c2c1O | inactive | 
12 | CC(C)=CCc1ccc(O)c2oc3cc4c(c(O)c3c(=O)c12)C=CC(C)(C)O4 | inactive | 
